Test results from ChEMBL document CHEMBL4130606, “Ophiobolins from the Mangrove Fungus Aspergillus ustus” (J Nat Prod, 2018).
Structures can show the parent of a compound that is named as a salt. Active and inactive are the calls of the source. The rule behind the calls is not given here.

Assays:
[1] = test system: HL-60; assay: Cytotoxicity against human HL60 cells after 72 hrs by MTT assay; format: functional, cell-based; conditions: HL-60, 72 h
Procedure, shortened: (§1)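 MTT viability assay on human cell lines, with values given as IC50. Lines used: gemcitabine-resistant pancreatic cancer G3K, breast adenocarcinoma MCF-7, its adriamycin-resistant subline MCF-7/Adr, triple-negative breast cancer MDA-MB-231, nontumorigenic breast epithelial MCF10A, non-small-cell lung cancer A549, and promyelocytic leukemia HL-60.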

[2] = test system: Candida albicans; assay: Antimicrobial activity against Candida albicans ATCC 10231 at 1 ug after 24 hrs by paper disc agar diffusion method; format: functional, organism-based
[3] = Cytotoxicity against human G3K cells after 72 hrs by MTT assay; format: functional, cell-based; procedure, shortened: as §1
[4] = test system: MDA-MB-231; assay: Cytotoxicity against human MDA-MB-231 cells after 72 hrs by MTT assay; format: functional, cell-based; conditions: MDA-MB-231, 72 h
[5] = test system: NCI/ADR-RES; assay: Cytotoxicity against human MCF7/ADR cells after 72 hrs by MTT assay; format: functional, cell-based; procedure, shortened: as §1
[6] = test system: Escherichia coli; assay: Antimicrobial activity against Escherichia coli ATCC 11775 at 1 ug after 24 hrs by paper disc agar diffusion method; format: functional, organism-based; conditions: DSM 30083 = JCM 1649 = ATCC 11775
[7] = test system: MCF7; assay: Cytotoxicity against human MCF7 cells after 72 hrs by MTT assay; format: functional, cell-based; conditions: MCF7, 72 h; procedure, shortened: as §1
[8] = test system: A549; assay: Cytotoxicity against human A549 cells after 72 hrs by MTT assay; format: functional, cell-based; conditions: A549, 72 h; procedure, shortened: as §1
[9] = test system: Pseudomonas aeruginosa; assay: Antimicrobial activity against Pseudomonas aeruginosa ATCC 10145 at 1 ug after 24 hrs by paper disc agar diffusion method; format: functional, organism-based
[10] = test system: Klebsiella aerogenes; assay: Antimicrobial activity against Enterobacter aerogenes ATCC 13048 at 1 ug after 24 hrs by paper disc agar diffusion method; format: functional, organism-based
[11] = test system: Bacillus subtilis; assay: Antimicrobial activity against Bacillus subtilis ATCC 6051 at 1 ug after 24 hrs by paper disc agar diffusion method; format: functional, organism-based
[12] = test system: MCF-10A; assay: Cytotoxicity against human MCF10A cells after 72 hrs by MTT assay; format: functional, cell-based; procedure, shortened: as §1

SMILES	IC50 [1]	Activity [2]	IC50 [3]	IC50 [4]	IC50 [5]	Activity [6]	IC50 [7]	IC50 [8]	Activity [9]	Activity [10]	Activity [11]	IC50 [12]
CC(C)=C/C=C\[C@H](C)[C@H]1CC[C@]2(C)C[C@@H]3C(C)=CC(=O)[C@H]3/C(CO)=C\C[C@@H]12	> 50 µM	inactive	1.9 µM	> 20 µM	> 40 µM	inactive	> 40 µM	> 50 µM	inactive	inactive	inactive	
CO[C@@H]1O[C@@]2(OC)C[C@@](C)(O)[C@H]3C[C@@]4(C)CC[C@H]([C@@H](C)/C=C\C=C(C)C)[C@@H]4C/C=C/1[C@H]32	0.8 µM	inactive				inactive		0.6 µM	inactive	inactive	inactive	
CO[C@H]1O[C@@]2(OC)C[C@@](C)(O)[C@H]3C[C@@]4(C)CC[C@H]([C@@H](C)/C=C\C=C(C)C)[C@@H]4C/C=C/1[C@H]32 [OPHIOBOLIN O]	1.7 µM	inactive				inactive		2.4 µM	inactive	inactive	inactive	
CC(C)=C/C=C\[C@H](C)[C@H]1CC[C@]2(C)CC3=C(C(=O)C[C@H]3C)/C(CO)=C\C[C@@H]12			> 20 µM	> 40 µM	> 40 µM		> 40 µM					
CO[C@H]1C[C@H]2[C@@H]([C@@H](C)/C=C\C=C(C)C)CC[C@]2(C)C[C@H]2[C@H]3C1=CO[C@H]3C[C@@]2(C)O			> 20 µM	> 40 µM	> 40 µM		> 40 µM					
CC(C)=C/C=C\[C@H](C)[C@H]1CC[C@]2(C)C[C@@H]3C(C)=CC(=O)[C@@H]3/C(C=O)=C\C[C@@H]12			9.5 µM	14.1 µM	34.6 µM		22.9 µM					> 40 µM
CC(C)=C/C=C\[C@H](C)[C@H]1CC[C@]2(C)C[C@H]3[C@H](C(=O)C[C@@]3(C)O)/C(C=O)=C\C[C@@H]12			> 20 µM	5.9 µM	4.1 µM		5.1 µM					8.4 µM
COc1cccc2c1C(=O)c1c(O)c3c(c(O)c1C2=O)C[C@@](O)(C(=O)CO)C[C@@H]3O[C@H]1C[C@H](N)[C@H](O)[C@H](C)O1 [DOXORUBICIN HYDROCHLORIDE]			45 µM		2.9 µM		0.1 µM					0.2 µM
CC(C)=C/C=C\[C@H](C)[C@H]1CC[C@]2(C)C[C@H]3[C@@H](C(=O)C[C@@]3(C)O)/C(C=O)=C\C[C@@H]12		inactive	6.8 µM	4.1 µM	26.1 µM	inactive	12.8 µM		inactive	inactive	inactive	> 40 µM
CC1=CC(=O)[C@H]2/C(C=O)=C\C[C@H]3[C@@H]([C@@H](C)/C=C\[C@@H](O)C(C)(C)O)CC[C@]3(C)C[C@H]12	7.2 µM							33.8 µM				
CO[C@H]1O[C@]2(OC)C[C@@](C)(O)[C@H]3C[C@@]4(C)CC[C@H]([C@@H](C)/C=C\C=C(C)C)[C@@H]4C/C=C/1[C@@H]32		inactive	> 20 µM	21.4 µM	7.9 µM	inactive	9.4 µM		inactive	inactive	inactive	> 40 µM
CC(C)=C/C=C\[C@H](C)[C@H]1CC[C@]2(C)C[C@@H]3C(C)=CC(=O)[C@H]3/C(C=O)=C\C[C@@H]12		inactive	16.8 µM	11.6 µM	35.4 µM	inactive	15.4 µM		inactive	inactive	inactive	> 40 µM
CC(C)=C/C=C\[C@H](C)[C@H]1CC[C@]2(C)C[C@H]3[C@H](C(=O)C[C@@]3(C)O)/C(C)=C\C[C@@H]12	7 µM							15.1 µM				
CC(C)=C/C=C\[C@H](C)[C@H]1CC[C@]2(C)C[C@H]3[C@H]4/C(=C\C[C@@H]12)C(=O)O[C@H]4C[C@@]3(C)O	> 50 µM	inactive	> 20 µM	> 40 µM	> 40 µM	inactive	> 40 µM	> 50 µM	inactive	inactive	inactive	
CO[C@@H]1O[C@]2(OC)C[C@@](C)(O)[C@H]3C[C@@]4(C)CC[C@H]([C@@H](C)/C=C\C=C(C)C)[C@@H]4C/C=C/1[C@@H]32		inactive	19.1 µM	18.5 µM	5.4 µM	inactive	13.2 µM		inactive	inactive	inactive	> 40 µM
CC(C)=C/C=C\[C@H](C)[C@H]1CC[C@]2(C)C[C@H]3[C@@H]4/C(=C\C[C@@H]12)C(=O)O[C@]4(O)C[C@@]3(C)O		inactive	> 20 µM	> 40 µM	> 40 µM	inactive	> 40 µM		inactive	inactive	inactive	
CC(C)=C/C=C\[C@H](C)[C@H]1CC[C@]2(C)CC3=C(C(=O)C[C@H]3C)/C(C=O)=C\C[C@@H]12			> 20 µM	39.8 µM	> 40 µM		> 40 µM					
CC(C)=C/C=C\[C@H](C)[C@H]1CC[C@]2(C)C[C@H]3[C@@H]4/C(=C\C[C@@H]12)CO[C@@H]4C[C@@]3(C)O			> 20 µM	> 40 µM	> 40 µM		> 40 µM					
